Source: ChEMBL document CHEMBL1141125, “Heteroaryl-substituted naphthalenes and structurally modified derivatives: selective inhibitors of CYP11B2 for the treatment of congestive heart failure and myocardial fibrosis” (J Med Chem, 2005)
Converted amounts (≈) assume the structure as drawn.

Legend:
[1] = target: T1, Cytochrome P450 11B2, mitochondrial (Homo sapiens, UniProt P19099); assay: Percent inhibition against human cytochrome P450 11B2 expressed in fission yeast, incubated with [14C]deoxycorticosterone; parameters: concentration or dose not given beside the values
T1 sequence (P19099 whole entry): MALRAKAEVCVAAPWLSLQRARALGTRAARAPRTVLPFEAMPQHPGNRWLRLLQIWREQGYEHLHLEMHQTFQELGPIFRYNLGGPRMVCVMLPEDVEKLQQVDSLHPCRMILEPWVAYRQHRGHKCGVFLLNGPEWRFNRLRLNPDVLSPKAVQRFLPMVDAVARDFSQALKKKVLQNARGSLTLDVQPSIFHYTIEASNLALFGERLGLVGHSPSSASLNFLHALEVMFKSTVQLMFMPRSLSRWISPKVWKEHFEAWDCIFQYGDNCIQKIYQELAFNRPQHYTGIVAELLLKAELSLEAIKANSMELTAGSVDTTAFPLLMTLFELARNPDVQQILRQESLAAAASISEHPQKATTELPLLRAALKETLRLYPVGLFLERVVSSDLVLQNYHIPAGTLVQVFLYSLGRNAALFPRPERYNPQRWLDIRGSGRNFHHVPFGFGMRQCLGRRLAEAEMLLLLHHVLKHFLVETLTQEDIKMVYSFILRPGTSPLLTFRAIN

[2] = species on record: Homo sapiens; assay: Ratio between inhibitory concentration of cytochrome P450 11B1 to cytochrome P450 11B2
How it was run: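 Confluent V79 MZh hamster lung fibroblasts expressing human CYP11B1 or CYP11B2, in DMEM. Preincubated 60 min at 37 °C with inhibitor at three or more concentrations. [4-14C]11-deoxycorticosterone substrate, 100 nM. Incubation 120 min for CYP11B1 and 40 min for CYP11B2; controls without inhibitor. Ethyl acetate extraction, then HPTLC with phosphoimager quantification, giving IC50.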

[3] = target: T2, CYP11B1 (Homo sapiens, UniProt P15538); assay: Inhibitory concentration against human cytochrome P450 11B1 expressed in V79 MZh hamster lung fibroblasts, incubated with [14C]deoxycorticosterone; settings: human, V79 MZh hamster lung fibroblasts expressing human CYP11B1, probe [14C]deoxycorticosterone
T2 sequence (P15538 whole entry): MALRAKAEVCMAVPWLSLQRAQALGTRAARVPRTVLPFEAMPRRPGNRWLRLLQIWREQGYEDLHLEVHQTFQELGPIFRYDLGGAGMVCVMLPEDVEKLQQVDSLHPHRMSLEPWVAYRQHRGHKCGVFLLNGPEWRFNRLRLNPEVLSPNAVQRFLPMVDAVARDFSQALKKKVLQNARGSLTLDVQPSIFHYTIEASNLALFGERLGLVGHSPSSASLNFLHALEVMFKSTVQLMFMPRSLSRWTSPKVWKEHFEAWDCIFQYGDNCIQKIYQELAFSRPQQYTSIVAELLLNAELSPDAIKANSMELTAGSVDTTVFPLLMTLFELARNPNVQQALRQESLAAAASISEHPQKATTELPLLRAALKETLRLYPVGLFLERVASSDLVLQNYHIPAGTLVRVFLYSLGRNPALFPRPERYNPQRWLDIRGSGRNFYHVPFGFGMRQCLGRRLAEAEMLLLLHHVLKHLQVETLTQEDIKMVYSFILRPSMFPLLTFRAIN

[4] = target: T1, Cytochrome P450 11B2, mitochondrial; assay: Inhibitory concentration against human cytochrome P450 11B2 expressed in V79 MZh hamster lung fibroblasts, incubated with [14C]deoxycorticosterone
[5] = target: T3, Cytochrome P450 11B1, mitochondrial (Homo sapiens, UniProt P15538); assay: Inhibitory concentration against human cytochrome P450 11B1 expressed in V79 MZh hamster lung fibroblasts, incubated with [14C]deoxycorticosterone
T3 sequence (P15538 whole entry): T2 sequence (P15538 whole entry)

[6] = target: T1, Cytochrome P450 11B2, mitochondrial; assay: Inhibitory concentration against human cytochrome P450 11B2 expressing in V79 MZh cells using [14C]deoxycorticosterone as substrate measured by screening assay; type: cell-based
[7] = Solubility calculated with ACD/I-lab at pH 7.4; settings: read-out: S
[8] = target: T4, Steroid 17-alpha-hydroxylase/17,20 lyase (Homo sapiens, UniProt P05093); assay: Percent inhibition against recombinant human cytochrome P450 17A1 using progesterone; parameters: concentration or dose not given beside the values
T4 sequence (P05093 whole entry): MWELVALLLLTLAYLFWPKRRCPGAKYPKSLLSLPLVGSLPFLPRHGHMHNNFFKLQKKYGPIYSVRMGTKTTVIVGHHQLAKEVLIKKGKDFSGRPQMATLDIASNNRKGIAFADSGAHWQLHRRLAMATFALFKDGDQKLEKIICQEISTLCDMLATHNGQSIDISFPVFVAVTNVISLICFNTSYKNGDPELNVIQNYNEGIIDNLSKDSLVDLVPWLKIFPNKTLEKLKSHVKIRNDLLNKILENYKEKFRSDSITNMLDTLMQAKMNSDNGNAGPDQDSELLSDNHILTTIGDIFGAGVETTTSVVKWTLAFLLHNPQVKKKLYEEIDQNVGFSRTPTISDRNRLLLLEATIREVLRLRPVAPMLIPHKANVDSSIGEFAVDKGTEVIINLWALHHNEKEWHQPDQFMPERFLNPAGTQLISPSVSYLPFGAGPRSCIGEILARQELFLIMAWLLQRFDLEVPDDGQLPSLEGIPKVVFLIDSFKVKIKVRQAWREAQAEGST

[9] = target: T5, Aromatase (Homo sapiens, UniProt P11511)
T5 sequence (P11511 whole entry): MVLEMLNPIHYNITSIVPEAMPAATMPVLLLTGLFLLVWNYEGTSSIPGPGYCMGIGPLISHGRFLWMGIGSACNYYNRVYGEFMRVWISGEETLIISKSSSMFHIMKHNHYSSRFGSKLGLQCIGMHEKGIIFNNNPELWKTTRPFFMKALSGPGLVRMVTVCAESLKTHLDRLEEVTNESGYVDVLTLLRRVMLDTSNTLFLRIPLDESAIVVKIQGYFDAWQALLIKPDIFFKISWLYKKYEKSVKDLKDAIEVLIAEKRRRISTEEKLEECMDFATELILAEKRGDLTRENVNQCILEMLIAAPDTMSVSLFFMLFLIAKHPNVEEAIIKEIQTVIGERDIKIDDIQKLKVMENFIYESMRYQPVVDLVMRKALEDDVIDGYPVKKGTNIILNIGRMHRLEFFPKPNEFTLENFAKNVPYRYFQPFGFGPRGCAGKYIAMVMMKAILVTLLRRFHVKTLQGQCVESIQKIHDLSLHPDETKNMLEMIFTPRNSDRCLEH

[10] = target: Cytochrome P450 3A4 (Homo sapiens, UniProt P08684); assay: Inhibition percent against human hepatic cytochrome P450 3A4 enzyme at 50 uM concentration; no inhibition; type: ADME
[11] = target: Cytochrome P450 2D6 (Homo sapiens, UniProt P10635); assay: Inhibition percent against human hepatic cytochrome P450 2D6 enzyme at 20 nM concentration; no inhibition
Cytochrome P450 2D6, sequence (P10635 whole entry): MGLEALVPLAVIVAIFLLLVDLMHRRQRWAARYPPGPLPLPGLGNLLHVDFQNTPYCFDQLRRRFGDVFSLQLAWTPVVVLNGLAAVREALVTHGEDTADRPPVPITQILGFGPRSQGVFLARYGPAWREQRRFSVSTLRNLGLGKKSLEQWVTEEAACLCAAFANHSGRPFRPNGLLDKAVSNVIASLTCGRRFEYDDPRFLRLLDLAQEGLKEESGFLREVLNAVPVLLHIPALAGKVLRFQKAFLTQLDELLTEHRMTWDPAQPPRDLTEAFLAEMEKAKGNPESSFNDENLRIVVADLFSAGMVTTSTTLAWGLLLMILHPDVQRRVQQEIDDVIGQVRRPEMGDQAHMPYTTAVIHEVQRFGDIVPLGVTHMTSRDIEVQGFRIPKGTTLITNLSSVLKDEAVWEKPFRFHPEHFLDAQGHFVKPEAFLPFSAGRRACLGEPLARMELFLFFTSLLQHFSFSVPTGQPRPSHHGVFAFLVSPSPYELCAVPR

Cytochrome P450 3A4, sequence (P08684 whole entry): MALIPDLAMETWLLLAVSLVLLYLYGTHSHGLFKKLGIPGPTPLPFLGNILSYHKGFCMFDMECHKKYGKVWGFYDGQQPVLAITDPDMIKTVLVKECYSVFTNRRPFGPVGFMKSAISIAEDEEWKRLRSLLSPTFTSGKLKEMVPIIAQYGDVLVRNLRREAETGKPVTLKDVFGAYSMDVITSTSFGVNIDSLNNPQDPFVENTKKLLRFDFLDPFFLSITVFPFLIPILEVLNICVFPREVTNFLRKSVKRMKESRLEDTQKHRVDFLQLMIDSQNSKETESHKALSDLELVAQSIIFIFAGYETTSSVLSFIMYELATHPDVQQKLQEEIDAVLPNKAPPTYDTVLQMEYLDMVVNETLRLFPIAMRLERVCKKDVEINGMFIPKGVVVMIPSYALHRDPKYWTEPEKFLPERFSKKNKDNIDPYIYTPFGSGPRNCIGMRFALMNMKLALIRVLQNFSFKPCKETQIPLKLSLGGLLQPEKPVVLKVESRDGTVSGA

Inhibition [1] | Selectivity factor [2] | IC50 [5] | solubility [7] | SMILES | other results
41% | 0.7 | – | – | c1ccc2cc(-c3cnc[nH]3)ccc2c1 | IC50 [3]: 0.207 µM; IC50 [4]: 0.296 µM
17% | 10 | 6.34 µM | – | c1ccc2ncc(-n3ccnc3)cc2c1 | IC50 [4]: 0.604 µM
49% | 4 | 0.849 µM | – | COc1ccc2cc(-n3ccnc3)ccc2c1 | IC50 [6]: 0.218 µM; IC50 [4]: 0.218 µM
– | 192 | 2.52 µM | 7.6 µM (≈ 2.05 µg/mL) | COc1ccc2cc(-c3cccnc3)ccc2c1Cl | –
13% | – | – | – | c1cncc(-c2cnc3ccccc3n2)c1 | –
– | 94 | 2.72 µM | 14 µM (≈ 3.78 µg/mL) | COc1ccc2ccc(-c3cccnc3)c(Cl)c2c1 | Inhibition [8]: 94%; IC50 [9]: > 36 µM
11% | 66 | – | – | c1ccc2cc(-c3cnco3)ccc2c1 | IC50 [4]: 0.012 µM
36% | – | – | – | CCCOc1ccc2cc(-c3cccnc3)ccc2c1 | –
3% | – | – | – | c1ccc(COc2ccc3cc(-c4cccnc4)ccc3c2)cc1 | –
30% | – | – | – | COc1cc2ccccc2cc1-c1cccnc1 | IC50 [6]: > 0.5 µM
– | 136 | 4.48 µM | 39 µM (≈ 12.3 µg/mL) | COc1ccc2cc(-c3cccnc3)ccc2c1Br | –
– | 451 | 5.42 µM | – | CCOc1ccc2cc(-c3cccnc3)ccc2c1 | Inhibition [10]: Not Active; Inhibition [11]: Not Active
– | 196 | 2.94 µM | 1.3 µM (≈ 0.369 µg/mL) | Brc1ccc2cc(-c3cccnc3)ccc2c1 | IC50 [9]: > 36 µM
0% | – | – | – | CNC(=O)c1ccc2cc(-c3cccnc3)ccc2c1 | –
– | – | – | – | N#Cc1ccc(C2CCCc3cncn32)cc1 (stereo not drawn) [FADROZOLE] | Inhibition [8]: 5%
74% | 145 | – | 71 µM (≈ 18.7 µg/mL) | COC(=O)c1ccc2cc(-c3cccnc3)ccc2c1 | IC50 [4]: 0.072 µM
– | 238 | – | 160 µM (≈ 36.8 µg/mL) | N#Cc1ccc2cc(-c3cccnc3)ccc2c1 | Inhibition [8]: 73%; IC50 [9]: > 36 µM
– | – | – | 200 µM (≈ 41.1 µg/mL) | c1cncc(-c2ccc3ccccc3c2)c1 | –
0% | – | – | – | COc1ccc2cc(-c3ccncc3)ccc2c1 | –
9% | – | – | – | COc1ccc2cc(-c3cccnc3)ccc2c1-c1cccnc1 | –
– | – | – | 230 µM (≈ 50.9 µg/mL) | Oc1ccc2cc(-c3cccnc3)ccc2c1 | –
– | 174 | 4.9 µM | 7.2 µM (≈ 2.19 µg/mL) | COc1ccc2c(Cl)c(-c3cccnc3)ccc2c1Cl | Inhibition [8]: 83%
87% | 4 | 0.081 µM | – | COc1cc2ccccc2cc1-n1ccnc1 | IC50 [6]: 0.0191 µM; IC50 [4]: 0.019 µM
28% | – | – | – | Cn1cncc1-c1ccc2ccccc2c1 | –
– | – | – | 79 µM (≈ 18.6 µg/mL) | COc1ccc2cc(-c3cccnc3)ccc2c1 | Inhibition [8]: 72%
0% | – | – | – | NC(=O)c1ccc2cc(-c3cccnc3)ccc2c1 | –

SMILES | Inhibition [1] | Selectivity factor [2] | IC50 [5] | solubility [7] | other results
c1cncc(-c2cc3ccccc3c3ccccc23)c1 | 27% | – | 7.55 µM | – | –
c1ccc2cc(-n3ccnc3)ccc2c1 | – | – | 1.32 µM | 280 µM (≈ 54.4 µg/mL) | IC50 [6]: 0.0385 µM; IC50 [4]: 0.039 µM
